Reference: PubChem BioAssay
Values without a mark were called inactive. Inconclusive results are not listed. Calls of active or inactive are those of the source.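 How the source made its calls, unless noted: active means RAM network inhibition above 8.4% in each of two replicates, 3 SD over the compound average; inconclusive means above 8.4% inhibition in only one replicate; inactive means 8.4% inhibition or less in each replicate.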

What was measured:
[1] = OD615 S. cerevisiae growth inhibition, permissive medium, pilot counter-assay, permissive growth control for S. cerevisiae lifespan shortening project (AID 705;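 active means growth inhibition above 25% in both replicates, a cutoff set 3 SD above the mean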); conditions: OD615, 24 h, at 10 µM, stronger effect = higher value
Procedure, shortened: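 Timing: 24 h exposure, 30 °C / Material: Saccharomyces cerevisiae strain carrying genetically modified DeaD replicative-lifespan system / Signal: OD at 615 nm / Compound: 10 µM single dose, 0.25% DMSO / Medium: SC raffinose/galactose permissive medium / Evaluation: reduction in yeast growth (OD615)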

[2] = Restrictive medium S. cerevisiae growth inhibition, OD615, pilot screen of yeast lifespan reduction project, restrictive growth control (AID 706;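 active means growth inhibition above a set limit, 3 SD over mean compound inhibition, in both replicates, cut at about 43% in these data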;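 further: modified DeaD lifespan yeast strain shifted to restrictive glucose medium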); conditions: OD615, 48 h, at 10 µM, stronger effect = higher value
Procedure, shortened: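 System: Engineered S. cerevisiae DeaD strain | Detection: OD615 | Buffer or medium: CSMM-D glucose medium | Doses: 10 µM compound, 0.25% DMSO | Timing: 4 h pre-growth plus 48 h compound exposure, 30 °C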

[3] = viability gain of MRP-1-high H69AR cells under doxorubicin, pilot screen, MRP-1 activator project, CellTiter-Glo, duplicate (AID 807;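 active means viability increase at or above a cutoff of the median across tested compounds plus 3 SD, cut at about 8.5% in these data, passing the limit was not always enough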;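 further: compound pretreatment 18-22 h then 72 h combined with doxorubicin; 0% = doxorubicin alone and 100% = vehicle without doxorubicin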); conditions: H69AR viability with doxorubicin, CellTiter-Glo luminescence; at 10 µM; stronger effect = higher value
[4] = growth suppression of PTEN-deleted HCT116, pilot screen, cell-based, HCT116 clonal line, CellTiter-Glo (AID 824;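 active means viability at or below 27.92% in each of two runs, the all-compound median minus 4 SD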;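 further: 0% = 20 µM Hyamine control and 100% = vehicle cell control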); conditions: 60 h, at 10 µM, stronger effect = lower value
[5] = inhibitors of the yeast RAM network, pilot screen, dse1pr::URA3 reporter, 5-FOA selection (AID 869;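 active means inhibition over a set limit, the all-compound mean plus 3 SD, in both replicate runs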;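 further: 0% = DMSO wells with no growth and 100% = 10 µM 1-NA-PP1 with full growth; RAM network block rescues cells from 5-FOA so hits raise OD615 growth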); conditions: S. cerevisiae dse1pr::URA3 5-FOA growth, OD615, 2 d; at 10 µM; stronger effect = higher value; strain carries analog-sensitive mutant Cbk1 kinase
[6] = RAM signaling pathway blockade in yeast – S. cerevisiae, Pdr1DBD-CYC8 efflux-inhibited sensitized strain, primary screen (AID 1298);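 further: 0% = DMSO untreated cells without growth and 100% = 10 µM 1-NA-PP1 full growth; higher means more yeast growth rescued from 5-FOA killing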; conditions: S. cerevisiae cbk1-as DSE1-URA3 strain, 5-FOA growth OD615, 2 d; at 50 µM; stronger effect = higher value

Row | SMILES | growth inhibition [1] [%] | growth inhibition [2] [%] | viability increase [3] [%] | viability [4] | inhibition [5] [%] | RAM network inhibition [6] [%]
1 | Cc1ccc2nc(NC(=O)c3cccs3)sc2c1 | -2.67 | 10.6 | -4.54 | 69.2% | 1.29 | 4.15
2 | O=C1C(=O)N(CCCn2ccnc2)C(c2cccnc2)/C1=C(/O)c1ccc(Br)cc1 (stereo unspecified) | -7.97 | 7.01 | -0.15 | 104% | 1.9 | 4
3 | CCS(=O)(=O)N1CCN(C(=O)c2cccs2)CC1 | -9.68 | -12.3 | -1.23 | 100% | 3.8 | -0.05
4 | O=c1[nH]c(SCc2ccccc2Cl)nc2c1CCC2 | -4.46 | -1.71 | -2.17 | 96.9% | 1.91 | 1.7
5 | Cn1cnnc1SCC(=O)c1ccco1 | -5.92 | -3.4 | -1.08 | 106% | 0.79 | 3.27
6 | O=C(c1ccc(CN2CCOCC2)cc1)N1CCC(Cc2ccccc2)CC1 | -5.94 | -3.29 | -0.71 | 93.1% | 1.29 | 9.1
7 | O=C(CSc1nc2c(c(=O)n1-c1ccc(Cl)cc1)SCC2)N1CCCC1 | 1.32 | 24.2 | -4.23 | 101% | 1.31 | 0.57
8 | O=C(CCCSc1nc2ccccc2s1)NCc1ccco1 | 1.82 | -1.56 | -2.85 | 86.3% | 1.28 | -0.82
9 | c1ccc(-c2noc(-c3cccnc3)n2)cc1 | 5.9 | 2.4 | -3.8 | 95.2% | -0.04 | 3.95
10 | COC(=O)C1=C(C)NC2=C(C(=O)CC(c3cccs3)C2)C1c1ccsc1 (stereo unspecified) | -7.01 | 2.53 | -6.75 | 40.1% | 1.25 | 4.86
11 | CC(C)Cn1c(SCC#N)nc2ccccc2c1=O | -0.35 | -14.3 | -1.74 | 88% | 1.18 | 5.88
12 | C=CCn1c(C)cc(C(=O)COc2nncc3ccccc23)c1C | -10.3 | -15 | -2.37 | 74.2% | 2.32 | 0.87
13 | CCCCN1C(=O)C(O)(CC(=O)c2ccco2)c2cc(Br)ccc21 (stereo unspecified) | 2.79 | 2.35 | -6.26 | 11.5% (active) | -0.765 | -1.34
14 | Cc1csc(NC(=O)NC2(C(F)(F)F)Oc3ccccc3O2)n1 | -6.66 | 0.47 | -6.08 | 84.3% | 0.995 | 5.12
15 | CCOC(=O)N1CCN(C(=O)c2oc3ccc(S(=O)(=O)N4CCOCC4)cc3c2C)CC1 | -6.53 | -12.6 | -4.64 | 99.9% | 2.71 | 4.61
16 | CS(=O)(=O)N(CC(=O)N1CCN(c2ccccc2F)CC1)c1cc(C(F)(F)F)ccc1Cl | 1.93 | 0.015 | 0.43 | 88.3% | -0.485 | 0.87
17 | CCOC(=O)c1c(NC(=O)OC)sc(C(=O)N(CC)CC)c1C | -14.6 | -12.4 | -1.31 | 93% | 1.47 | 1.79
18 | CCN(CC)C(=O)c1cn(C)c(=O)c2cc(OC)c(OC)cc12 | -12.1 | -8.38 | -4.4 | 98.8% | 0.515 | -1.59

Row | SMILES | growth inhibition [1] [%] | growth inhibition [2] [%] | viability increase [3] [%] | viability [4] | inhibition [5] [%] | RAM network inhibition [6] [%]
19 | CC(C)CC(NC(=O)C1CCCCC1)C(=O)NCc1ccccn1 (stereo unspecified) | 1.21 | -10.9 | -4.03 | 94.4% | 1.04 | -0.2
20 | O=C(c1ccco1)N1CCCC(c2nc(-c3ccc(S(=O)(=O)NCc4ccccc4)cc3)no2)C1 (stereo unspecified) | -8.47 | -27.3 | -2.74 | 47.4% | 1.58 | 3.3
21 | CCc1nnc2n1N=C(c1ccc(-c3cc(Cl)ccc3Cl)o1)CS2 | 9.53 | 26.5 | -7.22 | 22.4% (active) | 2.5 | 5.16
22 | Cc1cc(C(=O)N2CCN(c3ccccn3)CC2)c(C)o1 | 9.65 | -7.73 | -5.92 | 96.3% | 0.945 | 4.2
23 | O=C(CCCC(=O)N1CCCc2ccccc21)N1CCCc2ccccc21 | -8.11 | -5.5 | -4.74 | 95.3% | 2.04 | 1.5
24 | c1ccc(-n2nnnc2-n2ccnc2)cc1 | 3.38 | 1.55 | -0.62 | 109% | 0.76 | 0.92
25 | CCc1cc(=O)oc2cc(OCC(=O)OC)c(Cl)cc12 | -4.85 | 1.34 | -2.39 | 101% | 0.695 | 4.51
26 | CCOC(=O)N1CCN(C(=O)CN(c2ccc(Cl)c(C(F)(F)F)c2)S(C)(=O)=O)CC1 | -5.69 | -17.2 | -4.27 | 90.3% | -0.06 | 3.68
27 | Cc1cc2ccccc2c(=O)n1CC(=O)NCC(=O)N(C)Cc1ccccc1 | -10.2 | -4.71 | -0.97 | 98.6% | 0.475 | 5.32
28 | CCN(Cc1ccccc1)S(=O)(=O)c1ccc(C(=O)Nc2nnc(C3CC3)o2)cc1 | -5.06 | -18.6 | -4.27 | 22.8% (active) | 2.35 | 5.05
29 | CCn1cc(C(=O)NCCCOC)c2cc(OC)c(OC)cc2c1=O | -10.7 | 0.745 | -2.42 | 104% | 2.5 | 3.59
30 | O=C(c1ccsc1)N1CCN(C(=O)c2cccs2)CC1 | -9.91 | 2.31 | 1.13 | 107% | 2.04 | 0.97
31 | O=C(CN1CCN(c2ccccn2)CC1)N(c1ccccc1)c1ccc2ccccc2c1 | -6.17 | -0.835 | -1.57 | 69.9% | 2.88 | 5.32
32 | Oc1ccc(C=NCC2COc3ccccc3O2)cc1 (stereo unspecified) | -7.84 | 2.85 | -5.39 | 85.3% | 1.54 | -2.56
33 | COc1ccc(S(=O)(=O)C(C#N)c2nc3ccccc3nc2N2CCC(C)CC2)cc1 (stereo unspecified) | -12.1 | -14.1 | -4.72 | 87.9% | 3.85 | 8.8
34 | CCOC(=O)COc1cccc2c(=O)n(CC(=O)NCc3ccc4c(c3)OCO4)ccc12 | -18.3 | -15.8 | -5.67 | 27.3% (active) | 3.72 | 6.61
35 | CCNc1nc(-c2ccc(Cl)cc2)cs1 | 1.33 | 0.05 | -1.74 | 84.4% | -0.24 | -0.26
36 | NS(=O)(=O)c1ccc(NC(=O)COC(=O)CCNC(=O)NC23CC4CC(CC(C4)C2)C3)cc1 | -10.4 | -4.2 | 0.2 | 98.6% | 0.55 | 3.28
